According to ChEMBL document CHEMBL2380272, “Biological evaluation of bisbenzaldehydes against four Mycobacterium species” (Eur J Med Chem, 2013):
Converted amounts (≈) assume the structure as drawn.

Assays:
[1] = system: Mycobacterium tuberculosis; experiment: Antimycobacterial activity against Mycobacterium tuberculosis H37Rv infected in mouse J774.A1 cells at 1 MOI assessed as intracellular bacterial growth inhibition at 1 uM after 1 hr by luciferase reporter gene assay relative to control; format: functional; conditions: J774.A1, 1 h, read-out: GI
[2] = Cytotoxicity against human HepG2/C3A cells assessed as cell viability at 60 uM after 24 hrs by neutral red uptake assay relative to control; format: cell-based; conditions: read-out: Activity
Method in brief: (§1)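 C3A cells grown in DMEM + 10% FCS, 40 000 cells/well, recovered overnight at 37 °C, 5% CO2. Exposed 24 h to serial dilutions in DMEM + 10% FCS from 18 mM DMSO stocks, DMSO limited to 1%. Neutral red added for 3 h, cells washed, dye extracted with ethanol/acetic acid (50%/1%), OD read at 540 nm with 620 nm reference. Viability expressed as % of untreated cells.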

[3] = system: Mycobacterium tuberculosis; experiment: Antimycobacterial activity against Mycobacterium tuberculosis H37Rv infected in mouse J774.A1 cells at 1 MOI assessed as intracellular bacterial growth inhibition at 10 uM after 1 hr by luciferase reporter gene assay relative to control; format: functional; conditions: J774.A1, 1 h, read-out: GI
[4] = Cytotoxicity against human HepG2/C3A cells assessed as cell viability at 180 uM after 24 hrs by neutral red uptake assay relative to control; format: cell-based; conditions: read-out: Activity; method in brief: as §1
[5] = Cytotoxicity against human HepG2/C3A cells assessed as cell viability at 120 uM after 24 hrs by neutral red uptake assay relative to control; format: cell-based; conditions: read-out: Activity; method in brief: as §1
[6] = system: Mycobacterium avium subsp. paratuberculosis; experiment: Antimycobacterial activity against Mycobacterium avium subsp. paratuberculosis ATCC 19698 assessed as growth inhibition after 6 days by luciferase reporter gene assay; format: functional; conditions: ATCC 19698, 144 h
Method in brief: (§2)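 Mycobacteria carrying the pSMT1 luciferase reporter plasmid. Compounds came from 10 mM DMSO stocks and were serially diluted in 7H9 + 10% FCS. Thawed bacteria were filtered, recovered 1 h at 37 °C, then added at 50 000 RLU/mL. After 6 days of culture, light was read for 10 s after adding 1% n-decanal. Triplicates were run, and MIC50 was the concentration giving 50% growth inhibition.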

[7] = system: Mycobacterium tuberculosis; experiment: Antimycobacterial activity against Mycobacterium tuberculosis H37Rv infected in mouse J774.A1 cells at 1 MOI assessed as intracellular bacterial growth inhibition at 0.1 uM after 1 hr by luciferase reporter gene assay relative to control; format: functional; conditions: J774.A1, 1 h, read-out: GI
[8] = system: Mycobacterium tuberculosis; experiment: Antimycobacterial activity against Mycobacterium tuberculosis H37Rv ATCC 27294 assessed as growth inhibition at 0.1 uM after 6 days by luciferase reporter gene assay relative to control; format: functional; conditions: H37Rv ATCC 27294, 144 h, read-out: GI
Method in brief: (§3)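 Luminescent M. tb H37Rv (hsp60-driven luciferase) in 7H9 + 10% FCS was seeded at 50 000 RLU/mL. Compounds were tested at 10, 1 and 0.1 µM from 10 mM DMSO stocks. After 6 days, luminescence was read with 1% n-decanal. Growth inhibition (%) was expressed against untreated culture, with triplicates.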

[9] = system: Mycobacterium tuberculosis; experiment: Antimycobacterial activity against Mycobacterium tuberculosis H37Rv ATCC 27294 assessed as growth inhibition after 6 days by luciferase reporter gene assay; format: functional; conditions: H37Rv ATCC 27294, 144 h; method in brief: as §2
Salmonella typhimurium [10] = experiment: Genotoxicity in recombinant Salmonella typhimurium TA104 expressing Vibrio fisheri luxabcd genes under transcriptional control of recN2-4 promoter assessed as concentration required to cause DNA damage measured every 5 mins for 4 hrs by vitotox assay in presence of S9 fraction; format: toxicity, organism-based; conditions: salmonella enterica subsp. enterica serovar typhimurium, s9, 4 h
Method in brief: (§4)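 VITOTOX genox strain TA104 recN2-4 (recN promoter driving lux). Grown 16 h at 36 °C in poor LB, diluted 125-fold and shaken 1 h, then diluted 10-fold; rat aroclor S9 added for +S9 runs. Incubated at 30 °C with light read every 5 min for 4 h. Signal/noise = exposed over unexposed light. Highest concentration tested 10 µM.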

Salmonella typhimurium [11] = experiment: Toxicity in recombinant Salmonella typhimurium TA104 expressing luxabcd genes under transcriptional control of constitutive pr1 promoter assessed as concentration required to reduce cell viability measured every 5 mins for 4 hrs by vitotox assay in absence of S9 fraction; format: organism-based; conditions: salmonella enterica subsp. enterica serovar typhimurium
Method in brief: (§5)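 Cytox strain TA104 pr1 (constitutive promoter driving lux), run alongside the genox strain. Grown in poor LB at 36 °C for 16 h, diluted 125-fold and shaken 1 h, then diluted 10-fold, with or without aroclor-rat S9. Luminescence read at 30 °C every 5 min over 4 h; a drop in light signal indicates reduced viability. Top concentration 10 µM.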

[12] = system: Mycobacterium tuberculosis; experiment: Antimycobacterial activity against Mycobacterium tuberculosis H37Rv ATCC 27294 assessed as growth inhibition at 10 uM after 6 days by luciferase reporter gene assay relative to control; format: functional; conditions: H37Rv ATCC 27294, 144 h, read-out: GI; method in brief: as §3
[13] = Antimycobacterial activity against Mycobacterium avium subsp. avium ATCC 15769 assessed as growth inhibition after 6 days by luciferase reporter gene assay; format: functional; conditions: ATCC 15769, 144 h; method in brief: as §2
Salmonella typhimurium [14] = experiment: Genotoxicity in recombinant Salmonella typhimurium TA104 expressing Vibrio fisheri luxabcd genes under transcriptional control of recN2-4 promoter assessed as concentration required to cause DNA damage measured every 5 mins for 4 hrs by vitotox assay in absence of S9 fraction; format: toxicity, organism-based; conditions: salmonella enterica subsp. enterica serovar typhimurium; method in brief: as §4
Mycobacterium ulcerans = experiment: Antimycobacterial activity against Mycobacterium ulcerans 1615 assessed as growth inhibition after 6 days by luciferase reporter gene assay; format: functional; conditions: Mycobacterium ulcerans, 1615, 144 h
Method in brief: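 M. ulcerans 1615 carrying pSMT1 luciferase reporter plasmid, stock grown as surface pellicle on Sauton medium, cultured at 32 °C. Serial compound dilutions in 7H9 + 10% FCS from 10 mM DMSO stocks, tested in triplicate. Filtered bacteria added at 50 000 RLU/mL. After 6 days, wells collected and washed with PBS, 1% n-decanal in ethanol added, light read over 10 s. MIC50 = concentration giving 50% inhibition versus untreated.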

[15] = Selectivity index, ratio of NI50 for human HepG2/C3A cells to MIC50 for Mycobacterium tuberculosis H37Rv ATCC 27294; format: functional
[16] = Toxicity in recombinant Salmonella typhimurium TA104 expressing luxabcd genes under transcriptional control of constitutive pr1 promoter assessed as concentration required to reduce cell viability measured every 5 mins for 4 hrs by vitotox assay in presence of S9 fraction; format: organism-based; conditions: salmonella enterica subsp. enterica serovar typhimurium; read-out: Activity; method in brief: as §5
[17] = system: Mycobacterium tuberculosis; experiment: Antimycobacterial activity against Mycobacterium tuberculosis H37Rv ATCC 27294 assessed as growth inhibition at 1 uM after 6 days by luciferase reporter gene assay relative to control; format: functional; conditions: H37Rv ATCC 27294, 144 h, read-out: GI; method in brief: as §3

O=Cc1ccc(OCCCCOc2ccc(C=O)cc2)cc1
percent inhibition of intracellular bacterial growth at 1 µM [1]: 39%
viability at 24 h, 60 µM [2]: 86.1%
intracellular bacterial growth inhibition at 10 µM [3]: 41.3%
viability at 24 h, 180 µM [4]: 55.7%
viability at 24 h, 120 µM [5]: 73.2%
MIC50 [6]: > 10 µM
intracellular bacterial growth inhibition at 0.1 µM [7]: -0.9%
inhibition of growth at 0.1 µM [8]: < 10%
MIC50 [9]: 3.21 µM (≈ 0.958 µg/mL)
Activity (Salmonella typhimurium [10]): > 10 µM
Activity (Salmonella typhimurium [11]): > 10 µM
inhibition of growth at 10 µM [12]: 87%
MIC50 [13]: > 10 µM
Activity (Salmonella typhimurium [14]): > 10 µM
MIC50 (Mycobacterium ulcerans): > 10 µM
Selectivity Index [15]: >56.1
MCC at 4 h [16]: > 10 µM
inhibition of growth at 1 µM [17]: 25%

O=C(O)c1ccc(OCCCCOc2ccc(C(=O)O)cc2)cc1
inhibition of growth at 0.1 µM [8]: < 10%
inhibition of growth at 10 µM [12]: 27%
inhibition of growth at 1 µM [17]: 26%

O=C(O)c1ccc(OCCCCCCOc2ccc(C(=O)O)cc2)cc1
inhibition of growth at 0.1 µM [8]: < 10%
inhibition of growth at 10 µM [12]: 39%
inhibition of growth at 1 µM [17]: 26%

NNC(=O)c1ccncc1 [ISONIAZID]
percent inhibition of intracellular bacterial growth at 1 µM [1]: 82.3%
intracellular bacterial growth inhibition at 10 µM [3]: 97.7%
MIC50 [6]: < 0.1 µM
intracellular bacterial growth inhibition at 0.1 µM [7]: 37%
inhibition of growth at 0.1 µM [8]: 98%
MIC50 [9]: < 0.1 µM
inhibition of growth at 10 µM [12]: 100%
MIC50 [13]: < 0.1 µM
MIC50 (Mycobacterium ulcerans): 0.39 µM (≈ 0.0535 µg/mL)
inhibition of growth at 1 µM [17]: 100%

O=C(O)c1ccc(OCCCCCCCCCOc2ccc(C(=O)O)cc2)cc1
inhibition of growth at 0.1 µM [8]: < 10%
inhibition of growth at 10 µM [12]: 17%
inhibition of growth at 1 µM [17]: 17%

O=Cc1cccc(OCCCCCCCCCCCCOc2cccc(C=O)c2)c1
inhibition of growth at 0.1 µM [8]: < 10%
inhibition of growth at 10 µM [12]: < 10%
inhibition of growth at 1 µM [17]: < 10%

c1ccc(OCCCCCCCCCCCCOc2ccccc2)cc1
inhibition of growth at 0.1 µM [8]: < 10%
inhibition of growth at 10 µM [12]: < 10%
inhibition of growth at 1 µM [17]: < 10%

O=Cc1ccc(OCC(O)COc2ccc(C=O)cc2)cc1
inhibition of growth at 0.1 µM [8]: < 10%
inhibition of growth at 10 µM [12]: 60%
inhibition of growth at 1 µM [17]: < 10%

O=C(O)c1ccc(OCCCCCCCCCCOc2ccc(C(=O)O)cc2)cc1
inhibition of growth at 0.1 µM [8]: < 10%
inhibition of growth at 10 µM [12]: 40%
inhibition of growth at 1 µM [17]: < 10%

O=C(O)c1ccc(OCCOc2ccc(C(=O)O)cc2)cc1
inhibition of growth at 0.1 µM [8]: < 10%
inhibition of growth at 10 µM [12]: 38%
inhibition of growth at 1 µM [17]: < 10%

O=C(O)c1ccc(OCCCCCCCCOc2ccc(C(=O)O)cc2)cc1
inhibition of growth at 0.1 µM [8]: < 10%
inhibition of growth at 10 µM [12]: 29%
inhibition of growth at 1 µM [17]: 29%

O=Cc1ccc(OCCCCCCCCCCCCCCOc2ccc(C=O)cc2)cc1
inhibition of growth at 0.1 µM [8]: 30%
inhibition of growth at 10 µM [12]: 98%
inhibition of growth at 1 µM [17]: 57%

O=Cc1ccccc1OCCCCCOc1ccccc1C=O
inhibition of growth at 0.1 µM [8]: < 10%
inhibition of growth at 10 µM [12]: 39%
inhibition of growth at 1 µM [17]: 15%

O=Cc1ccc(OCCOCCOc2ccc(C=O)cc2)cc1
inhibition of growth at 0.1 µM [8]: < 10%
inhibition of growth at 10 µM [12]: 70%
inhibition of growth at 1 µM [17]: 12%

O=C(O)c1ccc(OCCCOc2ccc(C(=O)O)cc2)cc1
inhibition of growth at 0.1 µM [8]: < 10%
inhibition of growth at 10 µM [12]: < 10%
inhibition of growth at 1 µM [17]: < 10%

O=C(O)c1ccc(OCCCCCCCCCCCOc2ccc(C(=O)O)cc2)cc1
inhibition of growth at 0.1 µM [8]: < 10%
inhibition of growth at 10 µM [12]: 15%
inhibition of growth at 1 µM [17]: < 10%

O=C(O)c1ccc(OCCCCCCCOc2ccc(C(=O)O)cc2)cc1
inhibition of growth at 0.1 µM [8]: < 10%
inhibition of growth at 10 µM [12]: 38%
inhibition of growth at 1 µM [17]: 14%

O=C(O)c1ccc(OCOc2ccc(C(=O)O)cc2)cc1
inhibition of growth at 0.1 µM [8]: < 10%
inhibition of growth at 10 µM [12]: 40%
inhibition of growth at 1 µM [17]: < 10%

O=[N+]([O-])c1ccc(OCCCCCCCCCCCCOc2ccc([N+](=O)[O-])cc2)cc1
inhibition of growth at 0.1 µM [8]: < 10%
inhibition of growth at 10 µM [12]: 91%
inhibition of growth at 1 µM [17]: < 10%

CCCCCCCCCCCCOc1ccc(C=O)cc1
inhibition of growth at 0.1 µM [8]: < 10%
inhibition of growth at 10 µM [12]: < 10%
inhibition of growth at 1 µM [17]: < 10%

O=C(O)c1ccc(OCCCCCCCCCCCCOc2ccc(C(=O)O)cc2)cc1
inhibition of growth at 0.1 µM [8]: < 10%
inhibition of growth at 10 µM [12]: < 10%
inhibition of growth at 1 µM [17]: < 10%

O=Cc1cccc(OCCCCCOc2cccc(C=O)c2)c1
inhibition of growth at 0.1 µM [8]: < 10%
inhibition of growth at 10 µM [12]: 97%
inhibition of growth at 1 µM [17]: < 10%

O=C(O)c1ccc(OCCCCCOc2ccc(C(=O)O)cc2)cc1
inhibition of growth at 0.1 µM [8]: < 10%
inhibition of growth at 10 µM [12]: 27%
inhibition of growth at 1 µM [17]: 30%
